Columns and labels:
Assay in all cases: Cell viability assay
Format in all cases: cell-based, human
[1] = tested on: A2780 (cisplatin-sensitive ovarian cancer cells); settings: read-out: IC50 A2780; 96 h of incubation
Method in brief: (§1)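 Cells cultured per supplier at 37 °C, 5% CO2, and seeded at 1.5 × 10^3 per well. Treated with six concentrations of test compound (0.001, 0.01, 0.1, 1, 10 and 100 μM final), diluted into culture medium from a 10 mM DMSO stock; cisplatin stock in water. Viability read by CellTiter-Glo after 96 h. IC50 from triplicates, error bars as standard deviations.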

[2] = tested on: A2780cis (cisplatin-resistant ovarian cancer cells); settings: read-out: IC50 A2780cis; 96 h of incubation
Method in brief: as §1

[3] = tested on: MDA-MB-231 (triple-negative breast cancer); settings: read-out: IC50 MDA-MB-231; 96 h of incubation
Method in brief: as §1

[4] = tested on: U87 (glioblastoma); settings: read-out: IC50 U87; 96 h of incubation
Method in brief: as §1

[5] = tested on: MRC-5 (normal lung fibroblasts); settings: read-out: IC50 MRC-5; 96 h of incubation
Method in brief: as §1

Structure (SMILES)	IC50 [1] [µM]	IC50 [2] [µM]	IC50 [3] [µM]	IC50 [4] [µM]	IC50 [5] [µM]
C[N+]12CN3CN(C1)C[PH]([Pd]([I])([c]1ccc([N+](=O)[O-])cc1)[PH]14CN5CN(C[N+](C)(C5)C1)C4)(C3)C2.F[P-](F)(F)(F)(F)F.F[P-](F)(F)(F)(F)F [7b]	3.1 ± 0.3	0.18 ± 0.02	6.7 ± 0.9	90 ± 10	> 100
N.N.[Cl][Pt][Cl] [Cisplatin, cisplatin, reference compound]		45 ± 5		10.4 ± 0.4	4 ± 1

Source: publication PMC12044415 (RSC Advances, 2025)
